Assay results from ChEMBL document CHEMBL1138748, “A prodrug approach toward the development of water soluble fluoroquinolones and structure--activity relationships of quinoline-3-carboxylic acids” (2004).
In brackets after ≈: the same amount, converted by molar mass.

Experiments:
Type in all cases: functional
Staphylococcus aureus [1] = assay: Antibacterial activity against methicillin susceptible Staphylococcus aureus
Summary of the method: (§1)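 Broth microdilution per NCCLS standards: serial 2-fold dilutions in cation-adjusted Mueller–Hinton broth, inoculum ~5 × 10^5 CFU/mL, 35 °C for 18–24 h, visual read; MIC = lowest concentration giving complete growth inhibition (no visible turbidity). Reference strains, e.g. S. aureus 29213 (susceptible) and 33591 (MRSA).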

Enterococcus faecalis [2] = assay: Antibacterial activity against Enterococcus faecalis
Summary of the method: (§2)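 Broth microdilution MIC run to NCCLS standards: serial 2-fold dilutions in cation-adjusted Mueller–Hinton broth, inoculum ~5 × 10^5 CFU/mL, incubated 35 °C for 18–24 h. Trays were read by eye, and the MIC was taken as the lowest concentration giving complete growth inhibition (no visible turbidity).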

Staphylococcus aureus [3] = assay: Antibacterial activity against methicillin resistant Staphylococcus aureus; summary of the method: as §1
Pseudomonas aeruginosa [4] = assay: Antibacterial activity against Pseudomonas aeruginosa; summary of the method: as §2
Pseudomonas aeruginosa [5] = assay: Antibacterial activity against Pseudomonas aeruginosa strain 27853; summary of the method: as §2
Staphylococcus aureus [6] = assay: Antibacterial activity against Staphylococcus aureus strain St au 33591 MRSA; summary of the method: as §2
Escherichia coli [7] = assay: Antibacterial activity against Escherichia coli strain 25922; summary of the method: as §2
Staphylococcus aureus [8] = assay: Antibacterial activity against Staphylococcus aureus strain St au 29213; summary of the method: as §2
Enterococcus faecalis [9] = assay: Antibacterial activity against Enterococcus faecalis strain 29212; summary of the method: as §2
Escherichia coli [10] = assay: Antibacterial activity against Escherichia coli; summary of the method: as §2
Staphylococcus aureus [11] = assay: Antibacterial activity against Staphylococcus aureus strain 29213; summary of the method: as §2

Structure (SMILES) | MIC (Staphylococcus aureus [1]) [µg/mL] | MIC (Enterococcus faecalis [2]) [µg/mL] | MIC (Staphylococcus aureus [3]) [µg/mL] | MIC (Pseudomonas aeruginosa [4]) [µg/mL] | MIC (Pseudomonas aeruginosa [5]) [µg/mL] | MIC (Staphylococcus aureus [6]) [µg/mL] | MIC (Escherichia coli [7]) [µg/mL] | MIC (Staphylococcus aureus [8]) [µg/mL] | MIC (Enterococcus faecalis [9]) [µg/mL] | MIC (Escherichia coli [10]) [µg/mL] | MIC (Staphylococcus aureus [11]) [µg/mL]
O=C(O)c1cn(C2CC2)c2cc(N3CCNCC3)c(F)cc2c1=O [CIPROFLOXACIN] | 0.25 (≈ 0.754 µM) | 1 (≈ 3.02 µM) | 0.5 (≈ 1.51 µM) | – | – | – | – | – | – | – | –
CN1CCN(c2cc3c(cc2F)c(=O)c(C(=O)O)cn3-c2ccc(O)cc2)CC1 | 0.1 (≈ 0.252 µM) | 0.78 (≈ 1.96 µM) | 0.1 (≈ 0.252 µM) | 0.78 (≈ 1.96 µM) | 0.78 (≈ 1.96 µM) | 0.2 (≈ 0.503 µM) | < 0.05 | 0.1 (≈ 0.252 µM) | 0.78 (≈ 1.96 µM) | 0.05 (≈ 0.126 µM) | –
CN1CCN(c2cc3c(cc2F)c(=O)c(C(=O)O)cn3-c2ccc(OP(=O)(O)O)cc2)CC1 | 1.56 (≈ 3.27 µM) | 25 (≈ 52.4 µM) | 0.78 (≈ 1.63 µM) | 50 (≈ 105 µM) | – | – | – | – | – | 0.2 (≈ 0.419 µM) | –
O=C(O)c1cn(-c2ccc(O)cc2)c2cc(N3CCNCC3)c(F)cc2c1=O | – | – | – | – | 1.56 (≈ 4.07 µM) | 0.4 (≈ 1.04 µM) | 0.4 (≈ 1.04 µM) | – | 6.25 (≈ 16.3 µM) | – | 0.78 (≈ 2.03 µM)
